Assay results from ChEMBL document CHEMBL5055640, “Discovery of Novel Acetamide-Based Heme Oxygenase-1 Inhibitors with Potent In Vitro Antiproliferative Activity” (J Med Chem, 2021).
The source made the active and inactive calls. The rule behind the calls is not given here.

Experiments:
A549 [1] = test: Antiproliferative activity against human A549 cells assessed as reduction in cell viability at 10 uM incubated for 48 hrs by MTT assay; format: functional, cell-based
Outline: (§1)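 Cells grown in DMEM with 10% heat-inactivated FBS and penicillin/streptomycin at 37 °C, 5% CO2, seeded at 7 × 10^3 cells/well. After 24 h, treated 48 h at 1, 10 or 50 μM. MTT 0.5 mg/mL added for 4 h at 37 °C, formazan dissolved in DMSO, A570 read. Eight replicate wells per group, at least three independent experiments, % of control, mean ± SEM.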

A549 [2] = test: Antiproliferative activity against human A549 cells assessed as reduction in cell viability at 1 uM incubated for 48 hrs by MTT assay; format: functional, cell-based; outline: as §1
A 172 [3] = test: Antiproliferative activity against human A172 cells assessed as reduction in cell viability at 50 uM incubated for 48 hrs by MTT assay; format: functional, cell-based; outline: as §1
A 172 [4] = test: Antiproliferative activity against human A172 cells assessed as reduction in cell viability at 10 uM incubated for 48 hrs by MTT assay; format: functional, cell-based; outline: as §1
A 172 [5] = test: Antiproliferative activity against human A172 cells assessed as reduction in cell viability at 1 uM incubated for 48 hrs by MTT assay; format: functional, cell-based; outline: as §1
U-87 MG [6] = test: Antiproliferative activity against human U-87MG cells assessed as reduction in cell viability at 50 uM incubated for 48 hrs by MTT assay relative to control; format: functional, U-87MG ATCC; conditions: for inhibition: U-87MG ATCC; outline: as §1
U-87 MG [7] = test: Antiproliferative activity against human U-87MG cells assessed as reduction in cell viability at 10 uM incubated for 48 hrs by MTT assay relative to control; format: functional, U-87MG ATCC; outline: as §1
U-87 MG [8] = test: Antiproliferative activity against human U-87MG cells assessed as reduction in cell viability at 1 uM incubated for 48 hrs by MTT assay relative to control; format: functional, U-87MG ATCC; outline: as §1
Rattus norvegicus = species on record: Rattus norvegicus; test: Selectivity index, ratio of IC50 for inhibition of Sprague-Dawley rat brain microsome HO-2 to IC50 for inhibition of Sprague-Dawley rat spleen microsome HO-1
Heme oxygenase 1 = target: T1, Heme oxygenase 1 (Rattus norvegicus, UniProt P06762); test: Inhibition of Sprague-Dawley rat spleen microsome HO-1 assessed as bilirubin formation incubated for 60 mins by double-beam spectrophotometry; format: microsomes
T1 sequence (P06762 whole entry): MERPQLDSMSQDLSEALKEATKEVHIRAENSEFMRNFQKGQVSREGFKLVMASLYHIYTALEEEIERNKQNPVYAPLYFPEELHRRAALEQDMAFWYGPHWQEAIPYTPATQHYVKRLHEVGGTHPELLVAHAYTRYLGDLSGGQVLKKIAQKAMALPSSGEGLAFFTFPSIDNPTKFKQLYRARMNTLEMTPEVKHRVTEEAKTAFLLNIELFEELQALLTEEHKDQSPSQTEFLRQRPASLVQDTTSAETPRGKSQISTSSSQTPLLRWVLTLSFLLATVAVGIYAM

DU-145 [9] = test: Reduction in HO-1 expression in human DU-145 cells at 10 uM incubated for 48 hrs by Western blot analysis; format: functional, cell-based
Outline: (§2)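 Cells treated 48 h at 10 μM. Lysed in Tris/EDTA/EGTA/sucrose buffer with protease and phosphatase inhibitors, sonicated, spun. 30 μg protein resolved on 4–15% Bis-Tris gel, transferred to PVDF, probed for HO-1. Band density normalized to actin and given as fold change; three independent experiments, mean ± SEM.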

U-87 MG [10] = test: Antiinvasive activity against human U-87 MG cells assessed as reduction in cell motility measured after 48 hrs by wound healing assay; format: functional, cell-based; conditions: U-87MG ATCC
Outline: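 Confluent U87MG monolayers (5 × 10^4 cells/well) scratched with a pipette tip, then cultured in 1% serum medium with or without 10 μM compound. Cells advancing into the wound counted at 24 and 48 h in three random high-power fields per well, duplicate wells, and expressed as % of control. Mean ± SEM.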

U-87MG ATCC [11] = test: Reduction in HO-1 expression in human U-87MG cells at 10 uM incubated for 48 hrs by Western blot analysis; format: functional, cell-based; outline: as §2
[12] = target: T2, Heme oxygenase 1 (Homo sapiens) (UniProt P09601); test: Inhibition of human HO-1 activity in human U-87MG cells assessed as reduction in immunoreactivity in cytoplasm at 10 uM incubated for 48 hrs […]; format: cell-based
T2 sequence (whole entry): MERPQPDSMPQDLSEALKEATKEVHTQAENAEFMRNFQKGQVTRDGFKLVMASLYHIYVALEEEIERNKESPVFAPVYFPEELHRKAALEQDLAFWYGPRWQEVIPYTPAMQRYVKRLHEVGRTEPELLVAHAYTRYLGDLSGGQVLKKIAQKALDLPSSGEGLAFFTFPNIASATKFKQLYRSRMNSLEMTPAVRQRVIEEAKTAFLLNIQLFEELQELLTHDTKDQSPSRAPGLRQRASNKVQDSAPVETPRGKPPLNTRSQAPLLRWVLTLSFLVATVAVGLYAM
Outline: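 U87MG cells on coverslips treated 48 h at 10 μM or left untreated. Fixed in 4% paraformaldehyde, permeabilized with 0.2% Triton X-100, blocked with 0.1% BSA, probed with rabbit anti-HO-1 then Alexa Fluor 488 anti-rabbit. Nuclei counterstained with DAPI; random fields imaged by fluorescence microscopy.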

U-87MG ATCC [13] = test: Reduction in VEGF intracellular expression in human U-87 MG cells by Western blot analysis; format: functional, cell-based
Outline: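 U87MG cells treated 48 h with vehicle or 10 μM compound. Lysates (30 μg protein) resolved on 4–15% Bis-Tris gel and immunoblotted with goat polyclonal anti-VEGF; β-tubulin and β-actin antibodies also used.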

U-87MG ATCC [14] = test: Reduction in VEGF release in human U-87 MG cells by ELISA; format: functional, cell-based
Outline: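 Confluent U87MG cells in 1% FBS medium treated 48 h with 10 μM compound or vehicle. VEGF-A in the conditioned medium measured by sandwich ELISA: capture antibody, biotinylated anti-human VEGF, HRP-streptavidin, TMB substrate, absorbance at 450 nm.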

H5V = test: Antiangiogenesis activity in mouse H5V cells assessed as decrease in tube like structure formation using culture medium derived from human U-87 MG cells treated at 10 uM for 48 hrs; format: functional, cell-based
Outline: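 Conditioned medium: subconfluent U87MG cells held 48 h at 37 °C in 1% FBS medium with 10 μM compound or vehicle, then spun and frozen. Overnight-starved H5V endothelial cells seeded on reduced-growth-factor basement membrane matrix and cultured 48 h at 37 °C in the conditioned medium. Tubes counted in three random fields and expressed as % of control.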

[15] = target: T2, Heme oxygenase 1 (Homo sapiens); test: Inhibition of human HO-1 activity in human U-87MG cells assessed as bilirubin formation at 10 uM
Heme oxygenase 2 = target: T3, Heme oxygenase 2 (Rattus norvegicus, UniProt P23711); test: Inhibition of Sprague-Dawley rat brain microsome HO-2 assessed as bilirubin formation incubated for 60 mins by double-beam spectrophotometry; format: microsomes
T3 sequence (P23711 whole entry): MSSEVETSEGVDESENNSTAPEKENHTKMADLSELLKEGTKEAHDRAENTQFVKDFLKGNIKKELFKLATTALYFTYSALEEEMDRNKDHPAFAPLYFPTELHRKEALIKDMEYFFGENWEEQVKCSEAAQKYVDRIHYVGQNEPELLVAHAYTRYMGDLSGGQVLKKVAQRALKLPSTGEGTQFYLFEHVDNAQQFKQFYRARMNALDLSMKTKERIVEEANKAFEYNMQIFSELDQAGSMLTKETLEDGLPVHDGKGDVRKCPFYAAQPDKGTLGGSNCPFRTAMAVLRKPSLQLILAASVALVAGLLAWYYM

DU-145 [16] = test: Antiproliferative activity against human DU145 cells assessed as reduction in cell viability at 10 uM incubated for 48 hrs by MTT assay; format: functional, cell-based; outline: as §1
DU-145 [17] = test: Antiproliferative activity against human DU145 cells assessed as reduction in cell viability at 50 uM incubated for 48 hrs by MTT assay; format: functional, cell-based; outline: as §1
DU-145 [18] = test: Antiproliferative activity against human DU145 cells assessed as reduction in cell viability at 1 uM incubated for 48 hrs by MTT assay; format: functional, cell-based; outline: as §1
A549 [19] = test: Antiproliferative activity against human A549 cells assessed as reduction in cell viability at 50 uM incubated for 48 hrs by MTT assay; format: functional, cell-based; outline: as §1

Row | Compound | inhibition (A549 [1]) | inhibition (A549 [2]) | inhibition (A 172 [3]) | inhibition (A 172 [4]) | inhibition (A 172 [5]) | inhibition at 10 µM (U-87 MG [7]) [%] | inhibition at 1 µM (U-87 MG [8]) [%] | further results
1 | CN(C(=O)Cn1ccnc1)C(c1ccccc1)c1cccc(Br)c1 (configuration not stated) | inactive | inactive | inactive | inactive | inactive | > 30 | > 30 | inhibition at 50 µM (U-87 MG [6]): > 30%
2 | O=C(Cn1ccnc1)NC(c1ccccc1)c1ccccc1 | – | – | – | – | – | – | – | Selectivity Index (Rattus norvegicus): 0.5
3 | CN(C(=O)Cn1ccnc1)c1ccccc1 | – | – | – | – | – | – | – | IC50 (Heme oxygenase 1): 2500 µM
4 | CN(C(=O)Cn1ccnc1)C(c1ccccc1)c1ccccc1 | inactive | inactive | Active | Active | Active | – | – | Activity (DU-145 [9]): Active
5 | CN(C(=O)Cn1ccnc1)C(c1ccccc1)c1ccc(Cl)cc1 (configuration not stated) | inactive | inactive | Active | Active | Active | > 60 | > 60 | inhibition at 50 µM (U-87 MG [6]): > 60%; Activity (U-87 MG [10]): Active; Activity (U-87MG ATCC [11]): Active; inhibition [12]: Active; Activity (U-87MG ATCC [13]): Active; Activity (U-87MG ATCC [14]): Active; Activity (H5V): Active; inhibition [15]: Active
6 | FC(F)(F)c1ccc(SC[C@@H]2CO[C@](CCc3ccc(Cl)cc3)(Cn3ccnc3)O2)nc1 | – | – | – | – | – | – | – | IC50 (Heme oxygenase 2): 16 µM; IC50 (Heme oxygenase 1): 2.1 µM
7 | CN(C(=O)Cn1ccnc1)C(c1ccccc1)C1CCCC1 (configuration not stated) | – | – | Active | Active | Active | – | – | –
8 | CN(C(=O)Cn1ccnc1)C(c1ccccc1)c1ccc(OCc2ccccc2)cc1 (configuration not stated) | inactive | inactive | Active | Active | Active | 20 | 20 | inhibition (DU-145 [16]): Active; inhibition (DU-145 [17]): Active; inhibition (DU-145 [18]): Active; inhibition (A549 [19]): Active; inhibition (U-87 MG [6]): Active
9 | CN(C(=O)Cn1ccnc1)C(c1ccccc1)c1ccc(OCc2ccc(Br)cc2)cc1 (configuration not stated) | inactive | inactive | Active | Active | – | 20 | 20 | inhibition (DU-145 [16]): Active; inhibition (DU-145 [17]): Active; inhibition (DU-145 [18]): Active; inhibition (A549 [19]): Active; inhibition (U-87 MG [6]): Active
10 | CN(C(=O)Cn1ccnc1)C(c1ccccc1)C1CCCCC1 (configuration not stated) | – | – | Active | Active | Active | – | – | –
11 | CN(C(=O)Cn1ccnc1)C(c1ccccc1)c1ccc(I)cc1 (configuration not stated) | inactive | inactive | Active | Active | – | > 30 | > 30 | inhibition (DU-145 [17]): Active; inhibition (A549 [19]): Active; inhibition (U-87 MG [6]): Active; Activity (DU-145 [9]): Active
